In brackets after ≈: the same amount, converted by molar mass. Activity calls are given as the source filed them. The rule behind the calls is not given here.
Assays:
[1] = Antioxidant activity assessed as DPPH radical scavenging activity incubated under dark condition for 30 mins by spectrophotometric analysis; format: functional
Outline: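 DPPH radical reduction (violet to colorless in ethanol) monitored spectrophotometrically; ascorbic acid run as reference; IC50 reported in µg/ml.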

Danio rerio [2] = experiment: Antiinflammatory activity in Tg(mpx:GFP) zebrafish larvae assessed as decrease in neutrophil recruitment to wounded tail fin at 10 to 50 ug/ml dosed 4 hrs post amputation measured after 6 hrs; format: functional, organism-based
[3] = Chemical stability of the compound assessed as parent compound remaining at 1 mg/ml measured after 14 days at 45 degC by HPLC method (reference value: 100%); format: physicochemical; details: read-out: Stability
Outline: (§1)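 Sample dissolved at 1 mg in 1 mL distilled water, stored at 45 °C and analysed by HPLC at intervals up to 28 days; remaining amount expressed relative to day-0 HPLC peak area set as 100%.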

[4] = Chemical stability of the compound assessed as parent compound remaining at 1 mg/ml measured after 28 days at 45 degC by HPLC method (reference value: 100%); format: physicochemical; details: read-out: Stability; outline: as §1
RAW264.7 [5] = experiment: Antiinflammatory activity in mouse RAW264.7 cells assessed as inhibition of LPS-induced nitric oxide production after 24 hrs by Griess reagent based assay; format: functional, cell-based
Outline: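 RAW264.7 mouse macrophages co-treated with LPS (0.3 μg/mL) plus the test agent at a range of concentrations; NO output quantified as nitrite accumulated in culture medium after 24 h incubation.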

Danio rerio [6] = organism: Danio rerio; experiment: Effect on neutrophil recruitment to wounded tail fin in Tg(mpx:GFP) zebrafish larvae at 10 to 50 ug/ml measured after 6 hrs; format: ADME, organism-based
[7] = Chemical stability of the compound assessed as parent compound remaining at 1 mg/ml measured after 1 day at 45 degC by HPLC method (reference value: 100%); format: physicochemical; details: read-out: Stability; outline: as §1
[8] = Chemical stability of the compound assessed as parent compound remaining at 1 mg/ml measured after 21 days at 45 degC by HPLC method (reference value: 100%); format: physicochemical; details: read-out: Stability; outline: as §1
RAW264.7 [9] = experiment: Cytotoxicity against mouse RAW264.7 cells assessed as decrease in cell viability at 100 ug/ml after 24 hrs by WST-1 assay; format: cell-based; details: raw264.7, 24 h
[10] = Chemical stability of the compound assessed as parent compound remaining at 1 mg/ml measured after 7 days at 45 degC by HPLC method (reference value: 100%); format: physicochemical; details: read-out: Stability; outline: as §1

Cl.NC(CCC(=O)O)C(=O)NNc1ccccc1O (configuration not stated)
IC50 [1]: 37.19 µg/mL

CCc1ccccc1NNC(=O)CC[C@H](N)C(=O)O
IC50 [1]: 17.14 µg/mL (≈ 64.6 µM)

O=C(CC[C@H](NC(=O)OCc1ccccc1)C(=O)OCc1ccccc1)NNc1ccccc1OCc1ccccc1
IC50 [1]: 44.98 µg/mL (≈ 79.2 µM)

O=C1O[C@H]([C@@H](O)CO)C(O)=C1O [ASCORBIC ACID]
IC50 [1]: 17.38 µg/mL (≈ 98.7 µM)

N[C@@H](CCC(=O)NNc1ccccc1F)C(=O)O
IC50 [1]: 10.86 µg/mL (≈ 42.5 µM)

N[C@@H](CCC(=O)Nc1ccccc1O)C(=O)O
IC50 [1]: 162.42 µg/mL (≈ 682 µM)

N[C@@H](CCC(=O)NNc1cccc(F)c1)C(=O)O
IC50 [1]: 11.44 µg/mL (≈ 44.8 µM)

N[C@@H](CCC(=O)NNc1ccc(F)cc1)C(=O)O
IC50 [1]: 13.77 µg/mL (≈ 53.9 µM)

CS(=O)(=O)c1ccc(NNC(=O)CC[C@H](N)C(=O)O)c(F)c1
Activity (Danio rerio [2]): Active
remaining at 336 h, 1 mg/ml [3]: 87%
remaining at 672 h, 1 mg/ml [4]: 87.2%
inhibition (RAW264.7 [5]): Dose-dependent effect
Activity (Danio rerio [6]): Non-Toxic
remaining at 24 h, 1 mg/ml [7]: 99.4%
remaining at 504 h, 1 mg/ml [8]: 88.8%
Activity (RAW264.7 [9]): Non-Toxic
IC50 [1]: 8.72 µg/mL (≈ 26.2 µM)
remaining at 168 h, 1 mg/ml [10]: 95%

Cc1ccc(NNC(=O)CC[C@H](N)C(=O)O)c(C)c1
IC50 [1]: 15.75 µg/mL (≈ 59.4 µM)

Cc1ccc(NNC(=O)CC[C@H](N)C(=O)O)cc1
remaining at 336 h, 1 mg/ml [3]: 72.2%
remaining at 672 h, 1 mg/ml [4]: 50.4%
remaining at 24 h, 1 mg/ml [7]: 85.1%
remaining at 504 h, 1 mg/ml [8]: 58.1%
Activity (RAW264.7 [9]): Non-Toxic
IC50 [1]: 9.99 µg/mL (≈ 39.8 µM)
remaining at 168 h, 1 mg/ml [10]: 82%

Cc1ccccc1NNC(=O)CC[C@H](N)C(=O)O
remaining at 336 h, 1 mg/ml [3]: 56.7%
remaining at 24 h, 1 mg/ml [7]: 82.3%
Activity (RAW264.7 [9]): Non-Toxic
IC50 [1]: 6.24 µg/mL (≈ 24.8 µM)
remaining at 168 h, 1 mg/ml [10]: 73.8%

N[C@@H](CCC(=O)NNc1ccccc1O)C(=O)O
remaining at 24 h, 1 mg/ml [7]: 45.7%

N[C@@H](CCC(=O)NNc1cc(O)cc(O)c1)C(=O)O
IC50 [1]: 316.86 µg/mL (≈ 1180 µM)

N[C@@H](CCC(=O)NNc1cccc(O)c1)C(=O)O
IC50 [1]: 10.67 µg/mL (≈ 42.1 µM)

Cc1cccc(NNC(=O)CC[C@H](N)C(=O)O)c1
IC50 [1]: 10.1 µg/mL (≈ 40.2 µM)

N[C@@H](CCC(=O)NNc1ccc(O)cc1O)C(=O)O
IC50 [1]: 28.01 µg/mL (≈ 104 µM)

CS(=O)(=O)c1ccc(NNC(=O)CC[C@H](N)C(=O)O)cc1
remaining at 336 h, 1 mg/ml [3]: 85.5%
remaining at 672 h, 1 mg/ml [4]: 70.7%
remaining at 24 h, 1 mg/ml [7]: 100%
remaining at 504 h, 1 mg/ml [8]: 79.2%
IC50 [1]: 9.57 µg/mL (≈ 30.3 µM)
remaining at 168 h, 1 mg/ml [10]: 94.6%

Source: ChEMBL document CHEMBL4184083, “Design, synthesis and biological evaluation of glutamic acid derivatives as anti-oxidant and anti-inflammatory agents” (Bioorg Med Chem Lett, 2018)
